In ChEMBL document CHEMBL3414524, “Synthesis, carbonic anhydrase inhibition and cytotoxic activity of novel chromone-based sulfonamide derivatives” (Eur J Med Chem, 2015):

Tests used:
MCF7 [1] = assay: Cytotoxicity against human MCF7 cells after 72 hrs by sulforhodamine B assay; assay type: functional, cell-based; details: MCF7, 72 h
How it was run: (§1)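 Cells in log phase were plated at 1000-2000 cells/well. After 24 h they were exposed to a range of concentrations for 72 h, then fixed with 10% TCA for 1 h at 4 °C. IC50 came from a Boltzmann sigmoidal nonlinear fit, as the mean of three separate experiments.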

A549 [2] = assay: Cytotoxicity against human A549 cells after 72 hrs by sulforhodamine B assay; assay type: functional, cell-based; details: A549, 72 h
How it was run: as §1, with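 “°C. Staining used 0.4% SRB in 1% acetic acid for 10 min at room temperature, with the dye solubilized in Tris-HCl and OD read at 564 nm.” for “°C.”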

Carbonic anhydrase 1 = Carbonic anhydrase 1 (Homo sapiens, UniProt P00915); assay: Inhibition of human cytosolic form of carbonic anhydrase-1 assessed as CO2 hydration activity incubated for 15 mins prior to testing by stopped flow method
Chain of Carbonic anhydrase 1 (P00915 whole entry): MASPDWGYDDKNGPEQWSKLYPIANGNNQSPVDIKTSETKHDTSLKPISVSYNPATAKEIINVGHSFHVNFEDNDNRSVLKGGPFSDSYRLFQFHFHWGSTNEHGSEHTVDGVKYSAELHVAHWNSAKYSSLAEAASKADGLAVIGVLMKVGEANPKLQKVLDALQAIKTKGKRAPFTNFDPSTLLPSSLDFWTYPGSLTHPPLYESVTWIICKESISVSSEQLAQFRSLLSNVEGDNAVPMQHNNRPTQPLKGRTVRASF

Carbonic anhydrase 2 = Carbonic anhydrase 2 (Homo sapiens, UniProt P00918); assay: Inhibition of human cytosolic form of carbonic anhydrase-2 assessed as CO2 hydration activity incubated for 15 mins prior to testing by stopped flow method
Carbonic anhydrase 9 = Carbonic anhydrase 9 (Homo sapiens, UniProt Q16790); assay: Inhibition of human membrane associated form of carbonic anhydrase-9 assessed as CO2 hydration activity incubated for 15 mins prior to testing by stopped flow method
Carbonic anhydrase 12 = Carbonic anhydrase 12 (Homo sapiens, UniProt O43570); assay: Inhibition of human membrane associated form of carbonic anhydrase-12 assessed as CO2 hydration activity incubated for 15 mins prior to testing by stopped flow method
Chain of Carbonic anhydrase 12 (O43570 whole entry): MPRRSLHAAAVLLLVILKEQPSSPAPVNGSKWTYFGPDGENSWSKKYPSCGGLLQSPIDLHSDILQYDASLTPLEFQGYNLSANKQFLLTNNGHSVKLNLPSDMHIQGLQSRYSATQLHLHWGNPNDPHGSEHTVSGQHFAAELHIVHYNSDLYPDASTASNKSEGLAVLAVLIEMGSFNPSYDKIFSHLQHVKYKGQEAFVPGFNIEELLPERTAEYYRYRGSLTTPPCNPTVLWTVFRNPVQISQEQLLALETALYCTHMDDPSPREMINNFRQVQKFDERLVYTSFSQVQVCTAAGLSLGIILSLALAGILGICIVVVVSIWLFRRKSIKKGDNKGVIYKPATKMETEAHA

MCF7 [3] = assay: Induction of apoptosis in human MCF7 cells assessed as early apoptotic cells at 0.72 uM after 24 hrs by annexin V-FITC/propidium iodide staining-based flow cytometric analysis relative to control; assay type: functional
How it was run: (§2)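 Cells were seeded at 1 x 10^5 cells/ml and held 24 h at 37 °C in 5% CO2, then treated for a further 24 h. They were harvested with 0.25% trypsin, washed twice in Ca2+/Mg2+-free PBS and adjusted to 1 x 10^6 cells/ml. Staining with annexin V-FITC/PI ran 30 min in the dark at room temperature, in binding buffer, with flow cytometry within 1 h. Untreated cells served as control.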

MCF7 [4] = assay: Induction of apoptosis in human MCF7 cells assessed as late apoptotic cells at 0.72 uM after 24 hrs by annexin V-FITC/propidium iodide staining-based flow cytometric analysis (reference value: 0.01%); assay type: functional; how it was run: as §2
MCF7 [5] = assay: Induction of apoptosis in human MCF7 cells assessed as necrotic cells at 0.72 uM after 24 hrs by annexin V-FITC/propidium iodide staining-based flow cytometric analysis (reference value: 1.58%); assay type: functional; how it was run: as §2
MCF7 [6] = assay: Induction of apoptosis in human MCF7 cells assessed as viable cells at 0.72 uM after 24 hrs by annexin V-FITC/propidium iodide staining-based flow cytometric analysis (reference value: 98.41%); assay type: functional; details: MCF7, 24 h, read-out: Activity; how it was run: as §2
A549 [7] = assay: Induction of apoptosis in human A549 cells assessed as early apoptotic cells at 0.5 uM after 24 hrs by annexin V-FITC/propidium iodide staining-based flow cytometric analysis (reference value: 1.9%); assay type: functional; how it was run: as §2
A549 [8] = assay: Induction of apoptosis in human A549 cells assessed as late apoptotic cells at 0.5 uM after 24 hrs by annexin V-FITC/propidium iodide staining-based flow cytometric analysis relative to control; assay type: functional; how it was run: as §2
A549 [9] = assay: Induction of apoptosis in human A549 cells assessed as necrotic cells at 0.5 uM after 24 hrs by annexin V-FITC/propidium iodide staining-based flow cytometric analysis (reference value: 2.04%); assay type: functional; how it was run: as §2
A549 [10] = assay: Induction of apoptosis in human A549 cells assessed as viable cells at 0.5 uM after 24 hrs by annexin V-FITC/propidium iodide staining-based flow cytometric analysis (reference value: 96.06%); assay type: functional; details: A549, 24 h, read-out: Activity; how it was run: as §2

Ki (Carbonic anhydrase 1)	Ki (Carbonic anhydrase 9)	SMILES	IC50 (MCF7 [1])	IC50 (A549 [2])	also measured
> 10 µM	0.0209 µM	CCOC1Oc2ccccc2C(=O)/C1=C/Nc1ccc(S(=O)(=O)Nc2ccccn2)cc1 (centres undefined)	28.8 µM	39.1 µM	Ki (Carbonic anhydrase 2): > 10 µM; Ki (Carbonic anhydrase 12): 0.062 µM
–	0.0298 µM	NS(=O)(=O)c1ccc(NCc2coc3ccccc3c2=O)cc1	0.72 µM	0.5 µM	Activity (MCF7 [3]): 94.12%; Activity (MCF7 [4]): 0.72%; Activity (MCF7 [5]): 0%; viability at 0.72 µM (MCF7 [6]): 5.16%; Activity (A549 [7]): 74.77%; Activity (A549 [8]): 1.64%; Activity (A549 [9]): 0.06%; viability at 0.5 µM (A549 [10]): 23.5%
–	–	CCOC1Oc2ccccc2C(=O)/C1=C/Nc1ccc(S(N)(=O)=O)cc1 (centres undefined)	22.2 µM	33.4 µM	–
> 10 µM	0.0238 µM	CCOC1Oc2ccccc2C(=O)/C1=C/Nc1ccc(S(=O)(=O)Nc2cc(C)on2)cc1 (centres undefined)	25.8 µM	57.2 µM	Ki (Carbonic anhydrase 2): > 10 µM
–	–	CCOC1Oc2ccccc2C(=O)/C1=C/Nc1ccc(S(=O)(=O)Nc2ncccn2)cc1 (centres undefined)	30.1 µM	> 100 µM	–
> 10 µM	0.0376 µM	CCOC1Oc2ccccc2C(=O)/C1=C/Nc1ccc(S(=O)(=O)Nc2nc(C)cc(C)n2)cc1 (centres undefined)	45.6 µM	36.4 µM	Ki (Carbonic anhydrase 2): > 10 µM
> 10 µM	0.0199 µM	CCOC1Oc2ccccc2C(=O)/C1=C/Nc1ccc(S(=O)(=O)Nc2nccs2)cc1 (centres undefined)	48.6 µM	> 100 µM	Ki (Carbonic anhydrase 2): > 10 µM
–	–	O=c1c(CNc2ccc(S(=O)(=O)Nc3ncccn3)cc2)coc2ccccc12	> 100 µM	85.2 µM	–
–	–	Cc1cc(C)nc(NS(=O)(=O)c2ccc(NCc3coc4ccccc4c3=O)cc2)n1	93.6 µM	55.8 µM	–
–	–	O=c1c(CNc2ccc(S(=O)(=O)Nc3nccs3)cc2)coc2ccccc12	58.6 µM	25.6 µM	–
–	–	O=c1c(CNc2ccc(S(=O)(=O)Nc3ccccn3)cc2)coc2ccccc12	> 100 µM	> 100 µM	–
0.399 µM	0.0143 µM	NS(=O)(=O)c1ccc(NC2=NC(=O)/C(=C\c3coc4ccccc4c3=O)S2)cc1	8.91 µM	2.23 µM	–
–	–	Cc1cc(NS(=O)(=O)c2ccc(NC3=NC(=O)/C(=C\c4coc5ccccc5c4=O)S3)cc2)no1	> 100 µM	> 100 µM	–
> 10 µM	0.0247 µM	O=C1N=C(Nc2ccc(S(=O)(=O)Nc3ncccn3)cc2)S/C1=C/c1coc2ccccc2c1=O	82.6 µM	> 100 µM	Ki (Carbonic anhydrase 2): > 10 µM
–	–	Cc1cc(C)nc(NS(=O)(=O)c2ccc(NC3=NC(=O)/C(=C\c4coc5ccccc5c4=O)S3)cc2)n1	> 100 µM	> 100 µM	–
–	–	O=C1N=C(Nc2ccc(S(=O)(=O)Nc3nccs3)cc2)S/C1=C/c1coc2ccccc2c1=O	> 100 µM	> 100 µM	–
8 µM	0.023 µM	NS(=O)(=O)c1ccc(N2C(=O)/C(=C/c3coc4ccccc4c3=O)N=C2c2ccccc2)cc1	11.5 µM	1.73 µM	–
> 10 µM	0.0252 µM	Cc1cc(NS(=O)(=O)c2ccc(N3C(=O)/C(=C/c4coc5ccccc5c4=O)N=C3c3ccccc3)cc2)no1	30 µM	> 100 µM	–
–	–	O=C1/C(=C/c2coc3ccccc3c2=O)N=C(c2ccccc2)N1c1ccc(S(=O)(=O)Nc2ncccn2)cc1	> 100 µM	40.5 µM	–
–	–	Cc1cc(C)nc(NS(=O)(=O)c2ccc(N3C(=O)/C(=C/c4coc5ccccc5c4=O)N=C3c3ccccc3)cc2)n1	99.7 µM	63.2 µM	–
–	–	O=C1/C(=C/c2coc3ccccc3c2=O)N=C(c2ccccc2)N1c1ccc(S(=O)(=O)Nc2nccs2)cc1	88.5 µM	88.4 µM	–
–	–	O=C1/C(=C/c2coc3ccccc3c2=O)N=C(c2ccccc2)N1c1ccc(S(=O)(=O)Nc2ccccn2)cc1	> 100 µM	> 100 µM	–
> 10 µM	0.0184 µM	NS(=O)(=O)c1ccc(N2C(=O)/C(=C/c3coc4ccccc4c3=O)N=C2c2ccc(Cl)cc2)cc1	24.3 µM	13.8 µM	–
–	–	Cc1cc(NS(=O)(=O)c2ccc(N3C(=O)/C(=C/c4coc5ccccc5c4=O)N=C3c3ccc(Cl)cc3)cc2)no1	> 100 µM	> 100 µM	–
–	–	O=C1/C(=C/c2coc3ccccc3c2=O)N=C(c2ccc(Cl)cc2)N1c1ccc(S(=O)(=O)Nc2ncccn2)cc1	> 100 µM	59 µM	–
–	–	Cc1cc(C)nc(NS(=O)(=O)c2ccc(N3C(=O)/C(=C/c4coc5ccccc5c4=O)N=C3c3ccc(Cl)cc3)cc2)n1	93.9 µM	52.6 µM	–
–	–	O=C1/C(=C/c2coc3ccccc3c2=O)N=C(c2ccc(Cl)cc2)N1c1ccc(S(=O)(=O)Nc2nccs2)cc1	> 100 µM	> 100 µM	–
–	–	O=C1/C(=C/c2coc3ccccc3c2=O)N=C(c2ccc(Cl)cc2)N1c1ccc(S(=O)(=O)Nc2ccccn2)cc1	> 100 µM	> 100 µM	–
–	–	COc1cccc2c1C(=O)c1c(O)c3c(c(O)c1C2=O)C[C@@](O)(C(=O)CO)C[C@@H]3O[C@H]1C[C@H](N)[C@H](O)[C@H](C)O1 [DOXORUBICIN]	–	26.8 µM	–

SMILES	Ki (Carbonic anhydrase 1)	Ki (Carbonic anhydrase 9)	IC50 (MCF7 [1])	IC50 (A549 [2])	also measured
Cc1cc(NS(=O)(=O)c2ccc(NCc3coc4ccccc4c3=O)cc2)no1	> 10 µM	0.0321 µM	34.5 µM	59.7 µM	Ki (Carbonic anhydrase 2): > 10 µM
O=C1N=C(Nc2ccc(S(=O)(=O)Nc3ccccn3)cc2)S/C1=C/c1coc2ccccc2c1=O	> 10 µM	0.0256 µM	47.1 µM	> 100 µM	–
